pEC50, pIC50: −log10 of the molar value. Bounds are passed on as bounds.

Data set [1] addresses T1, Human immunodeficiency virus type 1 integrase (Human immunodeficiency virus 1, UniProt Q7ZJM1). Description: Inhibition of HIV-1 integrase-mediated strand transfer activity using [32P]-labeled oligonucleotide as substrate after 2 hrs by densitometric analysis. Put shortly: (§1)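 400 nM integrase with 20 nM [γ-32P]-labeled DNA in 50 mM MOPS pH 7.2, 7.5 mM MgCl2, 14 mM 2-mercaptoethanol; compounds in DMSO. The substrate for 3′-processing was 21T/21B duplex, and for strand transfer the precleaved 19T/21B duplex. Reactions ran 2 h at 37 °C and were quenched with formamide/SDS loading buffer.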

Data set [2] has as its target T1, Human immunodeficiency virus type 1 integrase. Kind of data set: Inhibition of HIV-1 integrase-mediated 3'-processing activity using [32P]-labeled oligonucleotide as substrate after 2 hrs by densitometric analysis. Put shortly:
as §1

Data set [3] can be described thus: Selectivity index, ratio of CC50 for HOS cells to EC50 for wild-type Human immunodeficiency virus 1.
A further data set concerns HOS. Kind of data set: Cytotoxicity against HOS cells assessed as reduction in ATP level after 48 hrs by luciferase reporter gene assay. The conditions noted are these: human. It counts as cell-based. The essentials:
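HOS cells in DMEM with 5% FBS and 5% newborn calf serum, seeded 4000 per well the day before, exposed to compound for 48 h at 37 °C. Cells lysed and ATP measured with a luciferase (ATPlite) read-out. Signal normalized to untreated cells; CC50 from regression fit.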
On the technique in general: In a reporter assay the amount or activity of a reporter protein is the signal.

The subject of data set [4] is Human immunodeficiency virus 1. Kind of data set: Antiviral activity against Human immunodeficiency virus 1 harboring integrase N155H mutant infected in HOS cells preincubated for 3 hrs followed by viral infection measured after 48 hrs by luciferase reporter gene assay. It counts as functional, organism-based. The conditions noted are these: Human immunodeficiency virus 1, HOS. Put shortly:
(§2)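 VSV-g-pseudotyped single-round HIV-1 luciferase vector (pNLNgoMIVR-ΔLUC; IN mutants made by site-directed mutagenesis), produced by 293T transfection. HOS cells seeded the day before, given compound over 10 μM to 0.0005 μM (11 serial dilutions), 3 h at 37 °C, then virus added; 48 h at 37 °C. Luciferase read-out normalized to no-compound infectivity; EC50 from regression fit.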

Data set [5] has as its system Human immunodeficiency virus 1. Description: Antiviral activity against Human immunodeficiency virus 1 harboring integrase Y143R mutant infected in HOS cells preincubated for 3 hrs followed by viral infection measured after 48 hrs by luciferase reporter gene assay. The conditions noted are these: Human immunodeficiency virus 1, HOS. It counts as functional, organism-based. The essentials: as §2

Data set [6] deals with Human immunodeficiency virus 1. Kind of data set: Antiviral activity against wild-type Human immunodeficiency virus 1 infected in HOS cells preincubated for 3 hrs followed by viral infection measured after 48 hrs by luciferase reporter gene assay. In kind it is functional, organism-based. The conditions noted are these: Human immunodeficiency virus 1, HOS. The essentials:
as §2

Data set [7] relates to Human immunodeficiency virus 1. Description: Ratio of raltegravir EC50 to compound EC50 for Human immunodeficiency virus 1 harboring integrase G140S/Q148H double mutant. In kind it is functional. Put shortly:
(§3)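 VSV-g-pseudotyped single-round HIV-1 luciferase vectors, produced in 293T cells, carrying WT or site-directed mutant IN (G118R, Y143R, N155H, G140S+Q148H, E138K+Q148K). HOS cells were pretreated 3 h at 37 °C with compound (10 μM to 0.0005 μM, 11 serial dilutions), infected, and incubated 48 h. Luciferase signal was normalized to no-compound infectivity, and EC50 was taken from regression fit. Ratios were formed from these EC50s.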

For data set [8], the system named is Human immunodeficiency virus 1. Description: Ratio of raltegravir EC50 to compound EC50 for Human immunodeficiency virus 1 harboring integrase Y143R mutant. In kind it is functional. Put shortly: as §3
The subject of data set [9] is Human immunodeficiency virus 1. Description: Ratio of EC50 for Human immunodeficiency virus 1 harboring integrase G118R mutant to EC50 for wild-type Human immunodeficiency virus 1. In kind it is functional. The essentials:
as §3

Data set [10] deals with Human immunodeficiency virus 1. Kind of data set: Ratio of EC50 for Human immunodeficiency virus 1 harboring integrase N155H mutant to EC50 for wild-type Human immunodeficiency virus 1. It counts as functional.
Data set [11] concerns Human immunodeficiency virus 1. Kind of data set: Antiviral activity against Human immunodeficiency virus 1 harboring integrase G140S/Q148H double mutant infected in HOS cells preincubated for 3 hrs followed by viral infection measured after 48 hrs by luciferase reporter gene assay. It counts as functional, organism-based. The conditions noted are these: Human immunodeficiency virus 1, HOS. Put shortly:
as §2

In data set [12] the test system is Human immunodeficiency virus 1. Kind of data set: Ratio of raltegravir EC50 to compound EC50 for Human immunodeficiency virus 1 harboring integrase E138K/Q148K double mutant. In kind it is functional. Put shortly: as §3
The subject of data set [13] is Human immunodeficiency virus 1. Description: Ratio of raltegravir EC50 to compound EC50 for Human immunodeficiency virus 1 harboring integrase N155H mutant. In kind it is functional. The essentials:
as §3

T1 sequence (Q7ZJM1 whole entry): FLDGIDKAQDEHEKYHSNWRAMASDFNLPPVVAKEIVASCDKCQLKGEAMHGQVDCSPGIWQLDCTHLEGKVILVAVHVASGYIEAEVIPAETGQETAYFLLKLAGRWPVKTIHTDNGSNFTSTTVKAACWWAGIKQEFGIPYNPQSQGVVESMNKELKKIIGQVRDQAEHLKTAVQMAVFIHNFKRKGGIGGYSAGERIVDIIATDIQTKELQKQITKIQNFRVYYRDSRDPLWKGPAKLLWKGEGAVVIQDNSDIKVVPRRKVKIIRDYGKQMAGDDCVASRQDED

Regarding `O=C(NCc1ccc(F)cc1F)c1cc2cccc(O)c2n(O)c1=O`, the pIC50 – broadly, −log10 of the IC50, conventionally taken in molar units – in [1] was 4.74; in data set [2], 4.37.
Consider `O=C(NCc1ccc(F)cc1F)c1cc2ccccc2n(O)c1=O`, for which the figures for the pIC50 in [1] and in data set [2] were 4.71 and under 3.48, respectively.
With `O=C(NCc1ccc(F)c(Cl)c1)c1cc2cccnc2n(O)c1=O`, the selectivity ratio in data set [3] was over 6580. Also, the CC50 (in general, the concentration at which the toxic effect on the cells reaches its halfway point) in the data set with HOS is over 250000 nM. For the same compound, the negative-log EC50 (pEC50) (as a rule, the negative decadic logarithm of the EC50, by convention in mol/L) in [4] is 7.05; in data set [5] it was 7.47; in data set [6], 7.42. Also, the pIC50 in [1] was 7.85; in [2], 5.03.
For `O=C(NCc1ccc(F)c(Cl)c1)c1cc2cccc(O)c2n(O)c1=O`, the figures for the pIC50 in data set [1] and in data set [2] were 6.28 and 4.77, respectively.
Take `O=C(NCc1ccc(F)c(F)c1)c1c(O)c2cccnc2[nH]c1=O`: the values for the pIC50 in data set [1] and in data set [2] were 5.09 and 4.03, respectively.
For `COc1cccc2cc(C(=O)NCc3ccc(F)cc3F)c(=O)n(O)c12`, in that order: under 3.48 and under 3.48.
For `O=C(NCc1ccc(F)cc1F)c1c(O)c2cccnc2n(O)c1=O`, the “Ratio EC50” value came to 10 in data set [7]; 10 in data set [8]; 6 in [9]; 5 in data set [10]; 10 in data set [12]; 10 in [13]. The selectivity ratio in [3] is 22100. Besides, the half-maximal cytotoxic concentration (CC50) in the data set with HOS was found to be 137000 nM. In addition, the pEC50 in data set [4] is 7.51; in data set [11] it was 6.51; in data set [5], 7.96; in [6], 8.21. For the same compound, the pIC50 in data set [1] is 7.26; in data set [2] it was 5.92.
In the case of `O=C(NCc1ccc(F)c(F)c1)c1cc2cccnc2n(O)c1=O`, the selectivity ratio in data set [3] was over 4030. For the same compound, in the data set on HOS, the CC50 is over 250000 nM. Besides, the pEC50 in data set [4] was 5.66; in data set [5] it was 7.40; in data set [6] it was 7.21. In addition, the pIC50 in data set [1] is 7.77; in data set [2], 4.87.
For `O=C(NCc1ccc(F)c(F)c1)c1cc2cccc(O)c2n(O)c1=O`, the pIC50 in data set [1] was 6.11; in data set [2], 4.62.
On to `O=C(NCc1ccc(F)cc1F)c1cc2cccnc2n(O)c1=O`, for which, in [3], the selectivity ratio was over 49000. Besides, in data set [10], the “Ratio EC50” value was 26. In the data set on HOS, the half-maximal cytotoxic concentration (CC50) is over 250000 nM. For the same compound, the negative-log EC50 (pEC50) in data set [4] was 6.87; in [11], 6.36; in data set [6], 8.29. Further, the pIC50 is 7.39 in data set [1] and 5.21 in [2].
Take `O=C(NCc1ccc(F)c(F)c1)c1c(O)c2cccnc2n(O)c1=O`: the selectivity ratio in data set [3] amounted to 9600. The CC50 in the data set on HOS was found to be 192000 nM. Also, the pEC50 in data set [4] is 6.72; in data set [11], 6.29; in [5], 7.35; in data set [6] it was 7.70. Further, the pIC50 in data set [1] is 7.40; in data set [2], 5.44.
For the compound `O=C(NCc1ccc(F)cc1F)c1c(O)c2cccnc2[nH]c1=O`, the pIC50 in [1] was 5.15; in data set [2], under 3.48.
In the case of `O=C(NCc1ccc(F)c(Cl)c1)c1c(O)c2cccnc2n(O)c1=O`, the selectivity ratio in [3] turned out to be 2910. Besides, the CC50 in the data set with HOS turned out to be 102000 nM. Further, the pEC50 is 6.83 in [4], 6.31 in [11], 7.27 in data set [5] and 7.46 in [6]. The negative-log IC50 (pIC50) in [1] is 7.57; in data set [2], 5.33.
Consider `O=C(NCc1ccc(F)c(Cl)c1)c1c(O)c2cccnc2[nH]c1=O`, for which the pIC50 was 5.11 in data set [1] and 3.90 in data set [2].
As for `Cc1nnc(C(=O)NC(C)(C)c2nc(C(=O)NCc3ccc(F)cc3)c(O)c(=O)n2C)o1`, the CC50 in the data set with HOS is over 100000 nM.

For the origin of these results see ChEMBL document CHEMBL3124837, “Bicyclic 1-hydroxy-2-oxo-1,2-dihydropyridine-3-carboxamide-containing HIV-1 integrase inhibitors having high antiviral potency against cells harboring raltegravir-resistant integrase mutants” (J Med Chem, 2014).
